Data: ChEMBL document CHEMBL3352286, “Submonomer synthesis of azapeptide ligands of the Insulin Receptor Tyrosine Kinase domain” (Bioorg Med Chem Lett, 2014)
Starred links: 1 amine or outer side, 2 acyl side, 3 side chain; linkers in the order of their positions; H or OH if unused. Non-standard residues stand in square brackets, D forms with d. Residues, ends and D or L forms follow the SMILES beside them. azaTyr = O=C(N(Cc1ccc(O)cc1)N[*:1])[*:2]; X1 = O=C(N(Cc1ccc(O)c(O)c1)N[*:1])[*:2]; azaPhe = O=C(N(Cc1ccccc1)N[*:1])[*:2]; X3 = CC[C@H](C)N(N[*:1])C(=O)[*:2]; X2 = O=C(O)CCN(N[*:1])C(=O)[*:2]; AzaAla = CN(N[*:1])C(=O)[*:2]; azaGly = NNC(=O)O

Columns and labels:
[1] = molecular target: Insulin receptor (Homo sapiens) (UniProt P06213); test: Inhibition of human active insulin receptor tyrosine kinase domain (amino acids 1005 to 1310) assessed as reduction in autophosphorylation at 400 uM using 1000 uM ATP and insulin by BCIP/NBT staining based colorimetry and immunoblotting
[2] = molecular target: Insulin receptor (Homo sapiens) (UniProt P06213); test: Inhibition of human active insulin receptor tyrosine kinase domain (amino acids 1005 to 1310) assessed as residual autophosphorylation level at 400 uM using 1000 uM ATP and insulin by BCIP/NBT staining based colorimetry and immunoblotting
Procedure, shortened: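 Recombinant IRTK domain (residues 1005–1310), 200 ng/mL, incubated with 1000 µM ATP and peptide ligand in reaction buffer for 20 min at 37 °C, then quenched. Samples were resolved by denaturing 10% Bis-Tris PAGE and transferred to PVDF, which was blocked overnight in 2% BSA/TBST. Blots were probed with anti-phospho-IR/IGF1R (Tyr1158/1162/1163) and an AP-conjugated goat anti-rabbit IgG, and developed colorimetrically with BCIP/NBT.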

[3] = Retention time of the compound using 2 to 90% MeCN in H2O with 0.1% FA over 15 mins by RP-LC method; type: physicochemical; details: 0.25 h
[4] = Retention time of the compound using 2 to 90% MeOH in H2O with 0.1% FA over 15 mins by RP-LC method; type: physicochemical; details: 0.25 h
Procedure, shortened: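 Reversed-phase LC with UV detection at 214 nm; gradient of 2–90% MeOH in H2O containing 0.1% formic acid over 15 min; retention time in minutes.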

[5] = molecular target: Insulin receptor (Homo sapiens) (UniProt P06213); test: Stimulation of human active insulin receptor tyrosine kinase domain (amino acids 1005 to 1310) assessed as increase in autophosphorylation at 400 uM using 1000 uM ATP and insulin by BCIP/NBT staining based colorimetry and immunoblotting
[6] = molecular target: Insulin receptor (Homo sapiens) (UniProt P06213); test: Inhibition of IRTK (unknown origin) assessed as reduction in enzyme phosphorylation at 4 mM
[7] = molecular target: Insulin receptor (Rattus norvegicus) (UniProt P15127); test: Inhibition of rat liver IRTK assessed as reduction in enzyme phosphorylation at 4 mM
Insulin receptor (Rattus norvegicus), sequence (P15127 27-759 limits assumed): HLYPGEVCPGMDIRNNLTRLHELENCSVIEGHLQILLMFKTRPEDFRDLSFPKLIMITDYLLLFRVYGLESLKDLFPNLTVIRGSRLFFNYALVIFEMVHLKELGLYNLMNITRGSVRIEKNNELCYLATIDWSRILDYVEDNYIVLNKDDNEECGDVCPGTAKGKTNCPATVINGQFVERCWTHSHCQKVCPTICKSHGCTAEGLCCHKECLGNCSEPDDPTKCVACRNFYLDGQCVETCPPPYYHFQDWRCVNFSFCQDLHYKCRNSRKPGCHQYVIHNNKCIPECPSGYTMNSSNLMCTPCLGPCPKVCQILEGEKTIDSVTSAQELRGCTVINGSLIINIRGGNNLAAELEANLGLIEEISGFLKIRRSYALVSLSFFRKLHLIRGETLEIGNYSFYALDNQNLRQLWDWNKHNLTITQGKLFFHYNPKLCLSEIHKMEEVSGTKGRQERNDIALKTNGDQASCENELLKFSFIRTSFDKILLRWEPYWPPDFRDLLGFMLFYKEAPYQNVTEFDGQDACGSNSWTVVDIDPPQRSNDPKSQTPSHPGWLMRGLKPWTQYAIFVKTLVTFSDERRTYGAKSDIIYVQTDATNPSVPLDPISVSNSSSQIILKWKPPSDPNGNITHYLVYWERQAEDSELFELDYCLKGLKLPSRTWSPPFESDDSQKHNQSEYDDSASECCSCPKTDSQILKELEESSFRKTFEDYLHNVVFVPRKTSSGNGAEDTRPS
Insulin receptor (Rattus norvegicus), sequence (P15127 764-1383 limits assumed): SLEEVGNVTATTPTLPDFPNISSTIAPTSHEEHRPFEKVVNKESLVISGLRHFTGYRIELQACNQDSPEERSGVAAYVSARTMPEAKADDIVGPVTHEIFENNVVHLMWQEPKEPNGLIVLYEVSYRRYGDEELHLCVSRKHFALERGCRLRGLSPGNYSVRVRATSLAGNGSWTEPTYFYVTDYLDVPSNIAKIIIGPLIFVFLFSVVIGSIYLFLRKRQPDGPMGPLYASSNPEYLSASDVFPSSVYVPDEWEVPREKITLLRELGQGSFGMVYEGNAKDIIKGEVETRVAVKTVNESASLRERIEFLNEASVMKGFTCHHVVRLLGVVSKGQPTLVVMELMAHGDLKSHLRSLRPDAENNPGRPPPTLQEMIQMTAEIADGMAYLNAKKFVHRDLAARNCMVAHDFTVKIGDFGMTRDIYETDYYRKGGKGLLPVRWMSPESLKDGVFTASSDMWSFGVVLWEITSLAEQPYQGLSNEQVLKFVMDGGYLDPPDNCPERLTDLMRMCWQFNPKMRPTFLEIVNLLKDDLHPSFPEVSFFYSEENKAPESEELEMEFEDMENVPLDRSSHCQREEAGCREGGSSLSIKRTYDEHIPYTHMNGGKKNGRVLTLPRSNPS

Insulin receptor (Homo sapiens), sequence (P06213 28-758 limits assumed): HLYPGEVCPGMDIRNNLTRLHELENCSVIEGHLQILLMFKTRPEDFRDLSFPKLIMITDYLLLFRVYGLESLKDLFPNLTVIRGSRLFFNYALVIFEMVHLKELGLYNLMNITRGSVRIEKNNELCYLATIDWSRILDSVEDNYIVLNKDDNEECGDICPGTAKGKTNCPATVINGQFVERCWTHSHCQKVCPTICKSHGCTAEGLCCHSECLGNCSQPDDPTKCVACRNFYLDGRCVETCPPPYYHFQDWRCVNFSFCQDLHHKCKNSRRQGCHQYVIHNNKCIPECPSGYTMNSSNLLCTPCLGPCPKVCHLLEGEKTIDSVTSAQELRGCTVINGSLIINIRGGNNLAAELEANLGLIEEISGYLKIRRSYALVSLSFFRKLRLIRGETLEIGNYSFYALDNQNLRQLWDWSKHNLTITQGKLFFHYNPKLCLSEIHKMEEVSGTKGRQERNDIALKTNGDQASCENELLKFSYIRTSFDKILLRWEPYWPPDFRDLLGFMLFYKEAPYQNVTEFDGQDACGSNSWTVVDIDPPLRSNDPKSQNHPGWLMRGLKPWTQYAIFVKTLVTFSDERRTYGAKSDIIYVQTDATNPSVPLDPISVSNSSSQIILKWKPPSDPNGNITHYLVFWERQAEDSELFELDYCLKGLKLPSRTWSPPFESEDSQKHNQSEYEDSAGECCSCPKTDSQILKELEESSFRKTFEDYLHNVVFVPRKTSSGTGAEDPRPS
Insulin receptor (Homo sapiens), sequence (P06213 763-1382 limits assumed): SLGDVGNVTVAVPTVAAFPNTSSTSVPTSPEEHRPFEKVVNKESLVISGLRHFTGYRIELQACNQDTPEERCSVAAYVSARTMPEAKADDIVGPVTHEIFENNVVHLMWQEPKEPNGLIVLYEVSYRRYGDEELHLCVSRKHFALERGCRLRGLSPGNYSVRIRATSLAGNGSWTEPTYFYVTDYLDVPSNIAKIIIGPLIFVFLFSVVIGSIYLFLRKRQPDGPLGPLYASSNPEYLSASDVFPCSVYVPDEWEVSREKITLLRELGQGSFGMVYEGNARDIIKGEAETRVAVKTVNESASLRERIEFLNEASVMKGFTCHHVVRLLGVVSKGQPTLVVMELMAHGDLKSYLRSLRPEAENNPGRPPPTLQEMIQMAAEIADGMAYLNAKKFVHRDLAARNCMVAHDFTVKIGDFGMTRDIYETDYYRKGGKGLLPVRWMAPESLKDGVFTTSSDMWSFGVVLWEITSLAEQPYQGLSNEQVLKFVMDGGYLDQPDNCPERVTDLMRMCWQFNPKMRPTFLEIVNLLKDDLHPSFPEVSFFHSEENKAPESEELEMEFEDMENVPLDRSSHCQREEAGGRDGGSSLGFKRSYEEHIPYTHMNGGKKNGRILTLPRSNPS

Row | Molecule | inhibition [1] [%] | Activity [2] [%] | Retention_time [3] [min] | Retention_time [4] [min] | Activity [5] [%] | inhibition [6] [%] | inhibition [7] [%]
1 | CC(C)(C)c1cc(C=C(C#N)C#N)cc(Br)c1O | 80 |  |  |  |  |  | 
2 | CC[C@H](C)[C@H](NC(=O)[C@H](CC(=O)O)NC(C)=O)C(=O)N[C@@H](Cc1ccc(O)cc1)C(=O)NN(CCC(=O)O)C(=O)N[C@H](C(N)=O)[C@@H](C)O (Ac-DIY[X2]T-NH2) |  | 110 | 6.41 | 9.61 | 10 |  | 
3 | CC[C@H](C)[C@H](NC(=O)[C@H](CC(=O)O)NC(C)=O)C(=O)NN(Cc1ccc(O)c(O)c1)C(=O)N[C@@H](CCC(=O)O)C(=O)N[C@H](C(N)=O)[C@@H](C)O (Ac-DI[X1]ET-NH2) |  | 128 | 6.33 | 8.9 | 30 |  | 
4 | CC[C@H](C)[C@H](NC(=O)[C@H](CC(=O)O)NC(C)=O)C(=O)NN(Cc1ccccc1)C(=O)N[C@@H](CCC(=O)O)C(=O)N[C@H](C(N)=O)[C@@H](C)O (Ac-DI[azaPhe]ET-NH2) |  | 67 | 7.76 | 11.76 |  |  | 
5 | CC[C@H](C)[C@H](NC(=O)[C@H](CC(=O)O)NC(C)=O)C(=O)NN(Cc1ccc(O)cc1)C(=O)N[C@@H](CCC(=O)O)C(=O)N[C@H](C(N)=O)[C@@H](C)O (Ac-DI[azaTyr]ET-NH2) | 50 | 40 | 6.68 | 9.95 |  |  | 
6 | CC(=O)N[C@@H](CC(=O)O)C(=O)NN(C)C(=O)N[C@@H](Cc1ccc(O)cc1)C(=O)N[C@@H](CCC(=O)O)C(=O)N[C@H](C(N)=O)[C@@H](C)O (Ac-D[AzaAla]YET-NH2) |  | 74 | 5.26 | 7.42 |  |  | 
7 | CC[C@H](C)N(NC(=O)[C@H](CC(=O)O)NC(C)=O)C(=O)N[C@@H](Cc1ccc(O)cc1)C(=O)N[C@@H](CCC(=O)O)C(=O)N[C@H](C(N)=O)[C@@H](C)O (Ac-D[X3]YET-NH2) |  | 73 | 5.13 | 6.97 |  |  | 
8 | CC(=O)N[C@@H](CC(=O)O)C(=O)NNC(=O)N[C@@H](Cc1ccc(O)cc1)C(=O)N[C@@H](CCC(=O)O)C(=O)N[C@H](C(N)=O)[C@@H](C)O (Ac-D[azaGly]YET-NH2) |  | 61 | 5.04 | 6.99 |  |  | 
9 | Ac-DIFET-NH2 |  | 84 |  |  |  | 20 | 
10 | Ac-DIYET-NH2 | < 10 | 82 |  |  |  |  | 80
